# Measurements pooled from the literature.
# Lines come from different studies, so protocols differ. pIC50: −log10 of the molar value.
# Organism: Escherichia coli
SMILES,effect on,technique,strain,endpoint,value
Oc1cccc2cccnc12,microbial growth,broth dilution,ATCC25922,IC50,49.5 µg/mL
O=C(Nc1cccc(-c2cc(C(=O)O)no2)c1)Nc1ccc(Cl)c(Cl)c1,microbial growth,broth dilution,ATCC25922,MIC,> 64 µg/mL
O=C(N[C@H](CO)[C@H](O)c1ccc([N+](=O)[O-])cc1)C(Cl)Cl,microbial growth,,,MIC90,15.6 µg/mL
COC(=O)c1cc(-c2cccc(NC(=S)Nc3ccc(C)cc3)c2)on1,microbial growth,broth dilution,ATCC25922,MIC,> 64 µg/mL
O=C(Sc1cccccc1=O)c1ccccc1,microbial growth,broth dilution,ATCC35218,MIC80,19.8 µM
C[n+]1c(/C=C/c2ccc(O)cc2)cc(/C=C2\Sc3ccccc3N2CCCN2CCCC2)c2ccccc21.[I-],microbial growth,broth dilution,ATCCBAA2469,MIC,16 µg/mL
O=C(N/N=C/c1ccc([N+](=O)[O-])o1)c1ccc(O)cc1,microbial growth,,,MIC90,31.2 µg/mL
Cc1c(NN=C(C#N)C2=NC(=O)CS2)c(=O)n(-c2ccccc2)n1C,microbial killing,broth dilution,,MBC,0.25 µg/mL
CC(C)CCCCCCCCCCCCCCCc1cc(O)cc(O)c1,microbial growth,,,pIC50,4.15
O=C(O)c1cn(C2CC2)c2cc(N3CCNCC3)c(F)cc2c1=O,microbial killing,,,MBC,19 µM
COC(=O)c1cc(-c2cccc(NC(=O)Nc3ccc(F)cc3F)c2)on1,microbial growth,broth dilution,ATCC25922,MIC,> 64 µg/mL
CC(C)CCCCCCCCCCCCCCc1cc(O)cc(O)c1,microbial growth,,,pIC50,4.33
COC(=O)c1cc(-c2cccc(NC(=S)Nc3ccc(F)cc3F)c2)on1,microbial growth,broth dilution,ATCC25922,MIC,> 64 µg/mL
CCCCCCCCCCCCCCCCCCCCc1cc(O)cc(O)c1,microbial growth,,,pIC50,< 3.70
